Screening data: PubChem BioAssay, several laboratories
Cl transport mod: modulates chloride dependent transport by human KCC2; 2.2% of 190,000 active; Q9H2X9; B-score of Tl+ flux slope (higher = more flux/activation; lower = inhibition) at 10 µM; KCC2 cells, thallium flux FluoZin-2 fluorescence;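 active means thallium flux slope and its plate-corrected score both differing from the plate sample mean at a set confidence after two filtering rounds, in either direction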;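 further: slope of fluorescence scaled to starting intensity during 10 to 20 s after thallium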
Yeast growth inh: yeast BB579 growth reduction in restrictive medium. S. cerevisiae BB579 growth, OD615, 48 h. inhibition, % at 10 µM. 0.51% of 140,000 active. AID 804;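 active means inhibition above a set limit, 3 SD over the mean compound inhibition, cut at about 44% in these data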
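System: DeaD yeast strain BB579; buffer or medium: CSMM-D dextrose restrictive medium; technique: OD at 615 nm; schedule: 4 h cell preincubation, 48 h compound exposure, 30 °C humidified; doses: single 10 µM dose; controls: amphotericin B 10 µg/mL, positive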
RAM inhibit: inhibitors of the yeast RAM network; 1.8% of 190,000 active; AID 868; inhibition, % at 50 µM; S. cerevisiae dse1pr::URA3 reporter, 5-FOA growth OD615, 2 d; analog-sensitive cbk1-as2 kinase mutant strain;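 active means inhibition above a set limit, 3 SD over mean compound inhibition, cut at about 8.4% in these data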;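 further: 0% = DMSO-only wells with no growth and 100% = 10 µM 1-NA-PP1 full growth; inhibition rescues growth on 5-FOA so higher OD means more RAM inhibition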
WT yeast gro inh: growth inhibition of WT yeast, mitochondrial fusion screen | mitochondrial fusion phenotypic screen, WT strain | inhibition, % at 10 µM | 2.1% of 190,000 active | AID 1362; in the data active means inhibition above about 58%; tested in S. cerevisiae
Yeast lifespan up: extends the lifespan of yeast; S. cerevisiae growth with nicotinamide, OD615; deaD strain in restrictive glucose medium; inhibition of the nicotinamide effect, % at 10 µM; 0.68% of 130,000 active;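 active means inhibition above a set limit, placed 3 SD over the median of all compounds, cut at about 26% in these data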;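 further: 0% = nicotinamide-treated wells and 100% = cells grown without nicotinamide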
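assay system = DeaD-strain S. cerevisiae | measured by = absorbance at 615 nm | probe or stimulus = nicotinamide 1.5 mM | buffer or medium = CSMM-D glucose medium, restrictive | times = 48 h at 30 °C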
The depositor's hits bear a star. Shown are actives, neighbours in structure and some others; about 5.5% of the full set was active somewhere.

`CCOc1ccc(-c2nc(-c3ccc(OC)cc3)no2)cc1OCC` gave Cl transport mod 0.14, Yeast growth inh -66, RAM inhibit 9.1*, WT yeast gro inh 10 and Yeast lifespan up -3.
O=C1C(Nc2ccccc2)=C/C(=N/S(=O)(=O)c2cccs2)c2ccccc21 was read as Cl transport mod 0.38, Yeast growth inh -22, RAM inhibit 1, WT yeast gro inh 99* and Yeast lifespan up 1.
CCc1c(C)nc(SCC(=O)Nc2nc(-c3ccc(OC)cc3)cs2)[nH]c1=O was read as RAM inhibit 11* and WT yeast gro inh -8.
CCOC(=O)C1CCCN(C(=O)COc2ccc(N(C)S(=O)(=O)c3ccc(F)cc3)cc2)C1 (configuration not stated) was read as Cl transport mod -0.57, RAM inhibit 1 and WT yeast gro inh -17.
For CN(C)S(=O)(=O)c1cccc(-n2sc3ccccc3c2=O)c1 the results were Cl transport mod -0.64, RAM inhibit 4 and WT yeast gro inh 67*.
Screening COc1ccc(-c2cn[nH]c2-c2ccc(OCc3ccc([N+](=O)[O-])cc3)cc2O)cc1OC returned Cl transport mod 0.091.
Screening CCN1C(=O)C2(C(C(=O)c3cc4ccccc4o3)=C(O)C(=O)N2CCCN2CCOCC2)c2ccccc21 (configuration not stated) returned Cl transport mod -0.29.
For Cc1ccc(-n2cccc2/C=C2/C(=N)N3C(=NC2=O)SN=C3S(C)(=O)=O)cc1 the results were Cl transport mod -3.7, RAM inhibit 8 and WT yeast gro inh -11.
For Cc1ccc(S(=O)(=O)NCC(=O)N(CC(=O)NCC2CCCO2)Cc2ccco2)cc1 (configuration not stated) the results were Cl transport mod 0.021, RAM inhibit 2 and WT yeast gro inh 18.
`COC(=O)c1c(NC(NC(=O)C(C)C)C(Cl)(Cl)Cl)sc2c1CCCC2` (configuration not stated) gave Cl transport mod -0.17, Yeast growth inh -23, RAM inhibit 3, WT yeast gro inh 77* and Yeast lifespan up -2.
Cc1ccc2c(c1)c1c(n2CC(O)Cn2nc(C)c(Br)c2C)CCCC1 (configuration not stated) was read as Cl transport mod 1.2, Yeast growth inh -26, RAM inhibit 0, WT yeast gro inh 76* and Yeast lifespan up -11.
Screening CCCCN(C)C1CCN(C(=S)Nc2cccc(SC)c2)CC1 returned Cl transport mod 0.59, RAM inhibit 0 and WT yeast gro inh 9.
Screening O=c1c2ccccc2n2c(-c3cccc(Cl)c3)nnc2n1Cc1ccccc1 returned Cl transport mod -0.38, Yeast growth inh -18, RAM inhibit 2, WT yeast gro inh -8 and Yeast lifespan up 0.
O=C(COc1ccc([N+](=O)[O-])cc1Cl)NCCc1ccccc1 was read as Cl transport mod -2.2, Yeast growth inh -35, RAM inhibit 0, WT yeast gro inh 9 and Yeast lifespan up 0.
CCn1ncc(/C=N/NC(=O)c2cc(Cl)ccc2OC)c1C was read as Cl transport mod -1.6, Yeast growth inh -28, RAM inhibit 1, WT yeast gro inh -3 and Yeast lifespan up 1.
`Cc1ccc(C(=O)NC(=S)Nc2ccc(S(=O)(=O)N(C)c3ccccc3)cc2)cc1` gave Cl transport mod -0.17, Yeast growth inh -77, RAM inhibit 5, WT yeast gro inh 13 and Yeast lifespan up 4.
For Cc1oc(-c2ccccc2)[n+]([O-])c1C the results were Cl transport mod -0.49, Yeast growth inh -15, RAM inhibit 1, WT yeast gro inh 69* and Yeast lifespan up -18.
Cc1ccc(C(=O)n2nnc3ccccc32)cc1[N+](=O)[O-] was read as Cl transport mod 0.64, Yeast growth inh -32, RAM inhibit 2, WT yeast gro inh -5 and Yeast lifespan up 32*.
Cc1ccc(NC(=S)N(CCCN2CCCC2)Cc2cccn2Cc2ccc(Cl)cc2)cc1C was read as Cl transport mod 0, RAM inhibit 5 and WT yeast gro inh 76*.
